Compounds with a hit are over-represented: about 3.8% of the library has one in this group of screens.
V-ATPase pHluor = regulators of yeast V-ATPase proton pumping, primary screen, pHLuorin cytosolic pH fluorescence. S. cerevisiae. response, % at 10 µM. hit rate 0.37% among 350,000. AID 504577, 2011; in the data active = response mostly above about 7.3%, no sharp cut-off; inactive = mostly below about 5.4%; also: actives read high
MPTP block = mitochondrial permeability transition pore inhibitors, primary screen, biochemical, isolated mouse mitochondria, absorbance; inhibition, % at 10 µM; AID 602449, 2012; Ca2+ swelling absorbance, 30 min; hit rate 1.4% among 360,000;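 active = inhibition of 50% or more, scaled per plate between neutral and stimulator controls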;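 also: 0% = DMSO wells given calcium and 100% = 1 mM EGTA wells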
rCAG binder = binders of r(CAG) RNA repeats, primary screen, biochemical, fluorescence. hit rate 1.3% among 370,000. r(CAG) RNA repeat, TO-PRO-1 dye displacement fluorescence. inhibition, % at 3 µM. AID 651821, 2012;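 active = inhibition above the plate cutoff, the mean of all test compounds on that plate plus 3 SD, cut at about 35% in these data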;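 also: 0% = DMSO alone and 100% = 100 µM mitoxantrone as full dye displacement; higher means more dye released from RNA so lower well fluorescence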
Granule exo inh = LAMP-1 surface exposure blockers, TALL-104 cells – cell-based, flow cytometry, MLPCN library, primary screen | inhibition, % at 10 µM | AID 651702, 2012 | hit rate 0.66% among 360,000 | TALL-104 LAMP-1 surface exposure; cells stimulated with thapsigargin and PMA;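 active = inhibition above about 55%, limit read from the data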
B2AR ag = beta2AR agonists driving receptor internalization, primary screen, cell-based, FAP fluorogen, flow cytometry; Am2.2-beta2AR cells; response, % (concentration not given with the values); Beta-2 adrenergic receptor (Homo sapiens), P07550; hit rate 0.43% among 340,000;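 active = response above a set limit, near 3 SD of response in nonfluorescent compounds, cut at about 42% in these data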
Target sequence (P07550 whole entry, looked up): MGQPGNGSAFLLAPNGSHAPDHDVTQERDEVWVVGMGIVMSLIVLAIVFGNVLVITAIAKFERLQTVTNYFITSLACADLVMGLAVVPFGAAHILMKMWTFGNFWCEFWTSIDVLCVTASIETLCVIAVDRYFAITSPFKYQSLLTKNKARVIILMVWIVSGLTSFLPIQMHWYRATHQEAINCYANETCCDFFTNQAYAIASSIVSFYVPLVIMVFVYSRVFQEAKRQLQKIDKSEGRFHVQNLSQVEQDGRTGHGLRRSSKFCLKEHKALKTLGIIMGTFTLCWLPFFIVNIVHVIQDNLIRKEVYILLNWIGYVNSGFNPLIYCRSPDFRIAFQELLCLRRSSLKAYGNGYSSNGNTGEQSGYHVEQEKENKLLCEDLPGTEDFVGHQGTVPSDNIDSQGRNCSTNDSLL
T cell modulator = modulators of CD8 T cell-vesicle binding, primary screen, mouse 2C CD8+ T cells, flow cytometry; 2C CD8+ T cell-vesicle binding; hits give low values; response (vesicle binding), % at 7 µM; hit rate 0.068% among 330,000; AID 2052, 2009;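 active = response, share of CD8 T cells binding vesicles, and their 90th percentile fluorescence all below set limits, cut at about 80% in these data, passing the limit was not always enough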;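 also: values below 100% mean blocked vesicle binding to the CD8+ T cells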
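Test system: purified 2C TCR transgenic mouse naive CD8+ T cells. Probe or stimulus: QL9-peptide-loaded Drosophila micro-vesicles bearing Ld, ICAM-1 and B7-1. Incubation: binding step 1.5 h, 37 °C, antibody labelling 20 min, ice. Measured by: flow cytometry of vesicle-bound cells.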
rCAG binder conf = small molecules binding CAG repeat RNA – biochemical, fluorescence, confirmation; shares compounds with rCAG binder; r(CAG) RNA repeat, TO-PRO-1 dye displacement fluorescence; inhibition, % at 3 µM; hit rate 70% among 4,300;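 active = inhibition above a per-plate cutoff, the mean inhibition of sample wells plus 3 SD, cut at about 35% in these data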;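 also: loss of TO-PRO-1 fluorescence as compound displaces dye from 1x1 AA loop RNA; 0% = DMSO only wells and 100% = 100 µM mitoxantrone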
DNA CAG counter = displacement of TO-PRO-1 from CAG DNA duplex, counter-screen for rCAG RNA repeat binder project, biochemical, fluorescence, TO-PRO-1 dye, d(CAG) DNA oligo; shares compounds with rCAG binder; d(CAG) DNA oligo TO-PRO-1 dye displacement; inhibition, % at 3 µM; hit rate 94% among 4,300; AID 652068, 2013;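 active = inhibition above its plate's cutoff, the mean test-well inhibition plus 3 SD, cut at about 4.8% in these data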;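 also: 0% = DNA dye mix with DMSO and 100% = 100 µM mitoxantrone; hits displace the dye from DNA and so lower well fluorescence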
An asterisk follows results filed as active; nt = no result given.

SMILES | V-ATPase pHluor | MPTP block | rCAG binder | Granule exo inh | B2AR ag | T cell modulator | rCAG binder conf | DNA CAG counter
COc1ccc(CN2C(C(=O)NC3CCCC3)CSCCS2(=O)=O)cc1 (stereo not drawn) | nt | nt | 5.0 | nt | nt | nt | nt | nt
CCOc1ccc(Nc2nc(Cc3nnc(SCC(=O)O)o3)cs2)cc1 | 0.3 | 0.4 | 45.6* | -3.8 | 4.4 | 439.2 | 28.5 | 9.0*
O=C(O)c1cccc(N2C(=O)c3ccc(Oc4ccc(Cl)cc4)cc3C2=O)c1 | 0.1 | 0.2 | 43.6* | 1.0 | -7.0 | 73.2 | 42.1* | 9.9*
Cc1ccc(C(=O)N2CCC[C@@H]2C(=O)N2CCC[C@H]2C(=O)NCc2ccccc2)cc1 | nt | nt | -1.9 | nt | nt | nt | nt | nt
CC(C)CNS(=O)(=O)CC1NCc2cc3c(cc21)OCO3 (stereo not drawn) | nt | nt | 2.6 | nt | nt | nt | nt | nt
Cc1cc(/C=N/Nc2ccc([N+](=O)[O-])cn2)c(C)n1-c1ccc(C(=O)O)cc1 | -3.8 | 2.2 | 42.3* | -1.4 | -41.0 | 454.9 | 32.2 | 9.4*
Cc1cc(NC(=O)CSc2nc(CCC3CCCC3)nc3ccccc23)no1 | -8.7 | -0.1 | 1.4 | 0.6 | -19.0 | 393.1 | nt | nt
CCOC(=O)C1CCCN(c2c(NCC3CCCN3CC)c(=O)c2=O)C1 (stereo not drawn) | -0.8 | -0.7 | -0.9 | -1.2 | 0.6 | 339.9 | nt | nt
COc1ccc(CN(C)S(=O)(=O)c2nnc(NC(=O)c3cccc(C)c3)s2)cc1OC | 5.6 | 0.7 | 66.9* | 3.7 | -6.8 | 367.9 | 52.9* | 16.6*
CCOC(=O)C1=C(N)n2c(s/c(=C\c3ccco3)c2=O)=C(C(=O)OC(C)C)C1c1ccco1 (stereo not drawn) | 0.8 | 7.9 | 40.4* | 2.1 | 64.8* | 178.5 | 16.5 | 7.1*
O=S(=O)(Nc1ncccn1)c1ccc(NC(=S)N2CCN(Cc3ccc(F)cc3Cl)CC2)cc1 | -0.3 | -2.4 | 38.6* | 1.9 | 2.6 | 325.3 | 37.8* | 11.1*
Cc1ccc(S(=O)(=O)Nc2cc(-c3ccccc3)nn2C)cc1Cl | -5.2 | 3.0 | 56.6* | 1.1 | 3.0 | 192.2 | 38.0* | 9.9*
Cc1ccc(C(=O)Nc2nc(-c3ccco3)c(-c3ccco3)s2)o1 | 6.8 | -0.1 | 73.2* | 44.5 | 18.0 | nt | 18.1 | 8.1*
CCC(C)NC(=O)C1CCN(S(=O)(=O)c2ccc3[nH]c(=O)oc3c2)CC1 (stereo not drawn) | nt | nt | 7.0 | nt | nt | nt | nt | nt
Cc1ccccc1C(=O)Nc1ccc2c(C#N)c3nc4ccccc4nc3n2c1 | 2.6 | 10.6 | 36.0* | 6.3 | 11.8 | 202.4 | 26.0 | 14.3*
O=C(CCN1C(=O)/C(=C/C=C/c2ccccc2)SC1=S)Nc1nccs1 | -1.9 | 1.9 | 4.3 | -6.5 | -7.5 | 545.3 | nt | nt
COC(=O)c1cc(C(c2ccccc2O)C2CCCO2)n2cccc(C(C)(C)C)c12 (stereo not drawn) | nt | nt | 6.8 | nt | nt | nt | nt | nt
O=C(NCc1ccccn1)C1Nc2ccc(OC(F)(F)F)cc2C2C=CCC12 (stereo not drawn) | 1.7 | 0.3 | 37.1* | -0.9 | -1.4 | 523.8 | 2.3 | 1.8
COc1cc(NC(=O)NC2CCCCN(Cc3cccc(Cl)c3)C2=O)cc(OC)c1 (stereo not drawn) | nt | nt | 2.2 | nt | nt | nt | nt | nt
CCc1ccc(Cn2c(=O)n(Cc3ccc(C(=O)NCCCOC)cc3)c(=O)c3ccccc32)cc1 | nt | nt | 8.1 | nt | nt | nt | nt | nt
O=c1c2ccccc2sn1-c1ccc(F)cc1 | -1.7 | 0.6 | 2.0 | 7.6 | -11.0 | 709.8 | nt | nt
Cc1cccc(NS(=O)(=O)c2nnc(NC(=O)C3CCCCC3)s2)c1 | 7.2 | -0.2 | 37.2* | 2.1 | 2.6 | 400.8 | 20.3 | 5.3*
CC(C)C(Sc1nc(-c2ccccc2)cc(-c2ccccc2)c1C#N)C(=O)O (stereo not drawn) | -0.3 | 4.7 | 83.2* | 0.2 | -0.4 | 246.3 | 85.7* | 51.3*
COc1ccccc1-c1nnc(-c2ccc(C)cc2)o1 | -0.9 | 4.3 | -3.8 | -2.5 | 13.2 | 194.1 | nt | nt
COc1cc(/C=C(\C#N)C(=O)NC2CCCCC2)ccc1OCc1ccc(C(=O)O)cc1 | 0.3 | -1.1 | 39.9* | -0.2 | 5.4 | 314.1 | 38.0* | 9.2*
SMILES | V-ATPase pHluor | MPTP block | rCAG binder | Granule exo inh | B2AR ag | T cell modulator | rCAG binder conf | DNA CAG counter
COc1cc(C)ccc1S(=O)(=O)NC(=O)C1(C)CCN1C(=O)C1(c2ccc(Cl)cc2)CCC1 (stereo not drawn) | nt | -0.4 | 42.0* | 8.5 | nt | nt | 30.2 | 5.4*
COC(=O)CC1=NN(c2ccc(OC)cc2)C(=O)C1 | 0.4 | 1.1 | 42.7* | -1.0 | 4.0 | 131.8 | 2.4 | 0.1
COC(=O)[C@]12C[C@H](CC(=O)NCCCCc3ccccc3)C(=O)N(CCC3=CCCCC3)C1=C[C@H](C1CCCC1)O[C@@H]2C | nt | nt | 4.0 | nt | nt | nt | nt | nt
O=C1C=CC2=C3c4cc(O)c(O)cc4CC3(O)COC2=C1O (stereo not drawn) | 0.9 | 15.3 | 43.4* | -1.7 | -6.7 | nt | 62.8* | 33.8*
Cc1cc(F)cc(-c2cc(C(=O)NCc3ccc(C(F)(F)F)cc3)[nH]n2)c1 | nt | 19.3 | 2.6 | -5.5 | nt | nt | nt | nt
O=C(ONC1=NCCCCC1)c1cccc([N+](=O)[O-])c1 | -0.4 | 0.1 | -1.4 | -2.1 | -4.6 | 219.2 | nt | nt
COc1cc(C2CC(=O)N3CN(Cc4ccco4)CSC3=C2C#N)ccc1OCc1ccccc1 (stereo not drawn) | -1.8 | -0.1 | 41.7* | 5.4 | -1.6 | 537.8 | 20.5 | 9.8*
Cc1cc(NS(=O)(=O)c2ccc(NC(=O)/C=C/c3ccc(Br)cc3)cc2)no1 | 3.8 | 0.6 | 68.1* | 1.1 | 11.7 | 46.4 | 61.5* | 28.7*
O=C(c1cccs1)N1CC[C@H]2[C@H](CCCN2Cc2ccc(F)cc2)C1 | nt | nt | 1.2 | nt | nt | nt | nt | nt
Cc1ccc(S(=O)(=O)c2nc(NCCN(C)C)sc2Cl)cc1 | 1.1 | -3.9 | 1.0 | 1.5 | 2.9 | 419.1 | nt | nt
O=[N+]([O-])c1ccc2nc(NS(=O)(=O)c3ccccc3[N+](=O)[O-])sc2c1 | -0.7 | 23.2 | 40.5* | -1.4 | 1.5 | 131.5 | 39.4* | 12.1*
CCc1ccc(N=C2NC(=O)/C(=C/c3cc(OC)c(O)c(OC)c3)S2)cc1 | -3.0 | 2.1 | 41.6* | 13.1 | -5.1 | 742.8 | 39.8* | 16.0*
CCCCC[C@@H]1C=C(C(=O)O)[C@H](c2ccc(F)cc2)N1S(=O)(=O)c1ccc(C)cc1 | 1.7 | 2.8 | 59.5* | 11.4 | 3.3 | 241.6 | 44.6* | 14.2*
